In ChEMBL document CHEMBL3822391, “Synthesis and Biological Evaluation of Vitamin D3 Metabolite 20S,23S-Dihydroxyvitamin D3 and Its 23R Epimer” (J Med Chem, 2016):
Activity calls are given as the source filed them. No cut-off for these calls is given here.

Assays:
Vitamin D3 receptor [1] = target: T1, Vitamin D3 receptor (Homo sapiens, UniProt P11473); experiment: Activation of VDR in human HaCaT cells expressing lentiviral VDRE-luciferase vector assessed as VDRE-mediated transcriptional activity measured after 24 hrs by luciferase transcriptional reporter assay; format: cell-based
T1 sequence (P11473 whole entry): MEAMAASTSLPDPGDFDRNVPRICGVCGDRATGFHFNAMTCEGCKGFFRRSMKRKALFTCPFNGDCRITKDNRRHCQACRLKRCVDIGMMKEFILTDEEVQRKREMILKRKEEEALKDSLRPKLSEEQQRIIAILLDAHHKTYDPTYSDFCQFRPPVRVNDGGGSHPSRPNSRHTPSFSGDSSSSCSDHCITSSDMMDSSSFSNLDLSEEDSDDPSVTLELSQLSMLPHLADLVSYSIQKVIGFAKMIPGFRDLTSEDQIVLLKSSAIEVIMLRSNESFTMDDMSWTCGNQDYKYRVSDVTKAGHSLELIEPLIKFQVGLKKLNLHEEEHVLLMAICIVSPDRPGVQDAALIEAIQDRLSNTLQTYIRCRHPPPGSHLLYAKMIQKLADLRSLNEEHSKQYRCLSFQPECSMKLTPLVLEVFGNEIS

Vitamin D3 receptor [2] = target: T1, Vitamin D3 receptor; experiment: Activation of VDR in human Caco2 cells expressing lentiviral VDRE-luciferase vector assessed as VDRE-mediated transcriptional activity measured after 24 hrs by luciferase transcriptional reporter assay; format: cell-based, Caco-2
Vitamin D3 receptor [3] = target: T1, Vitamin D3 receptor; experiment: Activation of VDR in human Jurkat cells expressing lentiviral VDRE-luciferase vector assessed as VDRE-mediated transcriptional activity measured after 24 hrs by luciferase transcriptional reporter assay; format: cell-based
[4] = Antiinflammatory activity in DBA/1 mouse splenocytes assessed as upregulation of LAIR1 level by measuring mean fluorescence intensity at 100 nM by flow cytometry (reference value: 766 +/- 22 au); format: functional, cell-based; conditions: Splenocyte
Outline: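 Splenocytes from DBA/1 mice were cultured in EMEM with 9% charcoal-stripped FBS and treated overnight at 10^-7 M, with an ethanol vehicle control. Cells were stained with fluorochrome anti-CD4 and anti-LAIR1. LAIR1 mean fluorescence was read by multiparameter flow cytometry, gated on CD4 cells.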

[5] = Growth inhibition of human SK-MEL-188 cells measured after 48 hrs by MTS/PMS assay; format: functional; conditions: SK-MEL-188, 48 h
[6] = target: T2, 25-hydroxyvitamin D-1 alpha hydroxylase, mitochondrial (Mus musculus, UniProt O35084); experiment: Activity of mouse CYP27B1 assessed as compound hydroxylation measured per mol of phospholipid after 3 mins by HPLC; format: ADME; conditions: 0.05 h
T2 sequence (O35084 whole entry): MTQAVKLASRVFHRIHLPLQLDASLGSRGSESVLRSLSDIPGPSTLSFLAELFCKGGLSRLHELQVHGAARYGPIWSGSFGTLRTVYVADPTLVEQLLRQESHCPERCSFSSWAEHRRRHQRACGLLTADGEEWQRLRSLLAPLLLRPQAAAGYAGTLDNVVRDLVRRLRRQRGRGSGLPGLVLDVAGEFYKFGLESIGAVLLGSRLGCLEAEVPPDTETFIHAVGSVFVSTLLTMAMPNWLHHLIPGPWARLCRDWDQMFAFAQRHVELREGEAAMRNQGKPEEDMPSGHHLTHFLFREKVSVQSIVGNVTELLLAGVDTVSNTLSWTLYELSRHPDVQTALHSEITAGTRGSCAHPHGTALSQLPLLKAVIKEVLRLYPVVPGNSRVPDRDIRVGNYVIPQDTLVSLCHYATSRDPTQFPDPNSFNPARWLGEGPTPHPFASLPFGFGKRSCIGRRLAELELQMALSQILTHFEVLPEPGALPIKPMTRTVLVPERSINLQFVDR
Outline: (§1)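 Substrate was incorporated into phospholipid vesicles at 0.0025–0.07 mol/mol PL and incubated 3 min with 0.1 µM mouse CYP27B1. Product was quantified by HPLC. Km and kcat came from a Michaelis–Menten fit, given as mean ± standard error of the curve fit.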

[7] = target: T2, 25-hydroxyvitamin D-1 alpha hydroxylase, mitochondrial; experiment: Ratio of Kcat to Km for mouse CYP27B1 measured per mol of phospholipid after 3 mins by HPLC; format: ADME; conditions: 0.05 h; outline: as §1
[8] = target: T3, Vitamin D3 receptor (Homo sapiens) (UniProt P11473); experiment: Activation of VDR in human Caco2 cells expressing lentiviral VDRE-luciferase vector assessed as VDRE-mediated transcriptional activity up to 1000 nM measured after 24 hrs by luciferase transcriptional reporter assay; format: cell-based; conditions: Caco-2
T3 sequence (whole entry): T1 sequence (P11473 whole entry)
Outline: (§2)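 Cells carry a lentiviral VDRE-luciferase reporter and were selected for 1 week with an extra 1.0 µg/mL puromycin. Growth media: Caco-2 in DMEM with 10% FBS; HaCaT in the same with 5% FBS; Jurkat in RPMI 1640 with 10% FBS. Cells were plated in FBS-free medium for 24 h, then given serial concentrations (final DMSO 0.1%) for 24 h. ONE-Glo luminescence was read after 5 min at room temperature. Triplicates.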

[9] = target: T3, Vitamin D3 receptor (Homo sapiens); experiment: Activation of VDR in human HaCaT cells expressing lentiviral VDRE-luciferase vector assessed as VDRE-mediated transcriptional activity up to 1000 nM measured after 24 hrs by luciferase transcriptional reporter assay; format: cell-based; outline: as §2
[10] = target: T3, Vitamin D3 receptor (Homo sapiens); experiment: Activation of VDR in human Jurkat cells expressing lentiviral VDRE-luciferase vector assessed as VDRE-mediated transcriptional activity up to 1000 nM measured after 24 hrs by luciferase transcriptional reporter assay; format: cell-based; outline: as §2

Row | SMILES | EC50 (Vitamin D3 receptor [1]) [nM] | EC50 (Vitamin D3 receptor [2]) [nM] | EC50 (Vitamin D3 receptor [3]) [nM] | Flu intensity [4] [a.u.] | IC50 [5] [nM] | Km [6] [×10⁻³ mol/mol] | Kcat/Km [7] | Activity [8] | Activity [9] | Activity [10]
1 | C=C1/C(=C\C=C2/CCC[C@]3(C)[C@@H]([C@H](C)OCCC(C)(C)O)CC[C@@H]23)C[C@@H](O)C[C@@H]1O [MAXACALCITOL] | 160 | 144 | 0.855 | 1480 |  |  |  |  |  | 
2 | C=C1/C(=C\C=C2/CCC[C@@]3(C)[C@H]2CC[C@@H]3[C@@](C)(O)C[C@@H](O)CC(C)C)C[C@@H](O)C[C@@H]1O | 175 | 241 | 203 | 1480 | 0.01 |  |  |  |  | 
3 | C=C1/C(=C\C=C2/CCC[C@]3(C)[C@@H]([C@H](C)CCCC(C)(C)O)CC[C@@H]23)C[C@@H](O)C[C@@H]1O |  |  |  | 1360 |  |  |  |  |  | 
4 | C=C1/C(=C\C=C2/CCC[C@@]3(C)[C@H]2CC[C@@H]3[C@@](C)(O)C[C@H](O)CC(C)C)C[C@@H](O)C[C@@H]1O | 117 | 172 | 30.6 | 1480 | 0.01 |  |  |  |  | 
5 | C=C1CC[C@H](O)C/C1=C/C=C1\CCC[C@@]2(C)[C@H]1CC[C@@H]2[C@@](C)(O)C[C@@H](O)CC(C)C |  |  |  | 1480 | 0.01 | 5.2 | 4731 | inactive | inactive | inactive
6 | C=C1CC[C@H](O)C/C1=C/C=C1\CCC[C@@]2(C)[C@H]1CC[C@@H]2[C@@](C)(O)C[C@H](O)CC(C)C | 484 | 562 | 653 | 1480 | 0.01 | 2.3 | 5087 |  |  | 
